From paper PMC9177073 (Science Advances, 2022)
Counter-ions that a name gives are not always drawn. Residues, ends and D or L forms follow the SMILES beside them. *: point of attachment. Cbz = O=C(OCc1ccccc1)*

Experiments:
[1] = cited from earlier work; for ability to penetrate the blood-brain barrier: positive controls of PAMPA
[2] = target: proteasome (chymotrypsin-like) activity (Mus musculus, UniProt O55234); assay: Proteasome peptidase activity in mouse brain lysates with inhibitor; type: biochemical; details: brains of 3-month-old mice, replicate samples incubated with inhibitor
How it was run: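 Mouse brain tissue lysed mechanically in reaction buffer, with buffer volume scaled to tissue weight; the supernatant was assayed. ATP-stimulated activity used 50 mM tris-HCl pH 7.8 with 1 mM MgCl2, 0.5 mM ATP and 1 mM DTT. ATP-independent activity used 50 mM tris-HCl pH 8.0 with 1 mM MgCl2 and 1 mM DTT. Proteasome inhibitor (1 μM) was added 5 min before starting with 50 μM Suc-LLVY-AMC.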

proteasome activity = assay: Proteasome activity in mouse tissue lysates after intraperitoneal injection; details: in vivo

Compound	ability to penetrate the blood-brain barrier [1]	further results
Tat^47–57: HIV-1 Tat-derived peptide, synthesized in-house, positive control of PAMPA	known for their ability to penetrate the blood-brain barrier	
dermorphin	known for their ability to penetrate the blood-brain barrier	
CC(C)C[C@H](NC(=O)[C@H](Cc1ccccc1)NC(=O)c1cnccn1)B(O)O [bortezomib]		effect of inhibitor on increased proteasome activity of NSE-PSMB5 mouse brains [2]: blocked
CC(C)C[C@@H](C=O)NC(=O)[C@H](CC(C)C)NC(=O)[C@H](CC(C)C)NC(=O)OCc1ccccc1 [MG132, N-carbobenzyloxy-L-leucyl-L-leucyl-L-leucinal] (Cbz-Leu-Leu-Leu-aldehyde)		effect of inhibitor on the TAT1-8,9TOD-induced increase of proteasome activity (proteasome activity): could be blocked
CC(C)NCC(O)COc1cccc2ccccc12 (stereo not drawn) [propranolol, Propranolol hydrochloride]	known for their ability to penetrate the blood-brain barrier	
NCCc1ccc(O)c(O)c1 [Dopamine, Dopamine hydrobromide]		ability to cross the blood-brain barrier ([1]; negative control of PAMPA): unable to efficiently cross the blood-brain barrier
